{
  "source": "paper PMC3786410",
  "about": "(Bioorganic & medicinal chemistry, 2013)",
  "key": {"[1]": {"target": "T1, S1PR2 (Homo sapiens, UniProt O95136)", "T1 sequence (O95136 whole entry)": "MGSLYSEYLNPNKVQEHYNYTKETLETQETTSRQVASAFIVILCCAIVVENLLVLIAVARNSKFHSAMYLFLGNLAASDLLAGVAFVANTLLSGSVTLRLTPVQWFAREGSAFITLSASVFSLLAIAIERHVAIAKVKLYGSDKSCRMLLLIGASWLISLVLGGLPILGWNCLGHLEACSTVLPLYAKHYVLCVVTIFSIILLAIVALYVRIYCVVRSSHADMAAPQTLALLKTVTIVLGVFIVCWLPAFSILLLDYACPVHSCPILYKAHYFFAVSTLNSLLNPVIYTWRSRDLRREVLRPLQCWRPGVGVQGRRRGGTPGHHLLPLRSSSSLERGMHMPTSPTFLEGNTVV", "assay": "JTE-013 inhibition of agonists in the S1PR2 CRE-bla assay", "type": "cell-based", "conditions": "linear regression of Schild plot, against S1P"}, "[2]": {"target": "T1, S1PR2", "assay": "33P-S1P radioligand competition binding assay", "conditions": "read-out: IC50, displacement of radiolabeled S1P, S1PR2-CRE bla cells, 4°C"}, "[3]": {"tested_on": "CRE", "conditions": "ref PubChem AID 662; cited from earlier work"}, "[4]": {"tested_on": "CRE-bla parental cell line", "assay": "parental CRE-bla CHO cell line counterscreen assay", "type": "cell-based", "procedure,_shortened": "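Counterscreen in the parental CRE-β-lactamase reporter CHO line without S1PR2, run alongside the S1PR2 assay. Hits were retested in triplicate at 5 micromolar and then tested in dose response.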"}, "[5]": {"target": "triple mutant S1PR2 (R108A, E109A and K269A) (Homo sapiens, UniProt O95136, E109A/K269A/R108A)", "sequence (O95136 whole entry R108A/E109A/K269A)": "as the sequence (O95136 whole entry) above, with R108A, E109A, K269A counted along it", "assay": "GloSensor cAMP assay, triple mutant S1PR2-eGFP Jump-In CHO cells", "type": "cell-based"}, "[6]": {"target": "wild type S1PR2 (Homo sapiens, UniProt O95136)", "sequence (O95136 whole entry)": "as the sequence (O95136 whole entry) above", "assay": "GloSensor cAMP assay, wild type S1PR2-eGFP Jump-In CHO cells", "type": "cell-based"}, "[7]": {"target": "S1PR1 (Homo sapiens, UniProt P21453)", "sequence (P21453 whole entry, species assumed)": "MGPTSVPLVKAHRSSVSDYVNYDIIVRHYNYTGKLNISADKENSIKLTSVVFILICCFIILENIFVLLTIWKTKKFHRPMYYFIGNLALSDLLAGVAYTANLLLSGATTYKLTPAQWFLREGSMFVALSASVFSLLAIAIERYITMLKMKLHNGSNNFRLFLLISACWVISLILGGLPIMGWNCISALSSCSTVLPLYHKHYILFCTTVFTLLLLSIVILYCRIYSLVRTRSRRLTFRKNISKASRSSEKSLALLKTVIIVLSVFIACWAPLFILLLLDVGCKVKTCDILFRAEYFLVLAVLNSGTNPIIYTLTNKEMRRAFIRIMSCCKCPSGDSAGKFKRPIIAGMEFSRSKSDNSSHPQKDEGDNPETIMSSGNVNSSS", "assay": "S1PR1 agonist assay", "type": "cell-based"}, "[8]": {"target": "T2, S1PR4 (Homo sapiens, UniProt O95977)", "T2 sequence (O95977 1-384)": "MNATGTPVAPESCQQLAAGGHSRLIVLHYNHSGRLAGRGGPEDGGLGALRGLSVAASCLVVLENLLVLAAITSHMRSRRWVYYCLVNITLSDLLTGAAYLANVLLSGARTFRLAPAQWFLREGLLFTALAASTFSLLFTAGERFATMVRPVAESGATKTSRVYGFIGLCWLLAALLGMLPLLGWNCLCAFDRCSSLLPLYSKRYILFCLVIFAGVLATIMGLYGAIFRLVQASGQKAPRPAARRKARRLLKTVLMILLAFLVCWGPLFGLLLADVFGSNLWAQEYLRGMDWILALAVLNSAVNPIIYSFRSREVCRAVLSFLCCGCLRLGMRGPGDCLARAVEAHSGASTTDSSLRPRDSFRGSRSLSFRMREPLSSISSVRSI", "assay": "S1PR4 agonist assay", "type": "cell-based"}, "[9]": {"target": "S1PR5 (Homo sapiens, UniProt Q9H228)", "sequence (Q9H228 whole entry, species assumed)": "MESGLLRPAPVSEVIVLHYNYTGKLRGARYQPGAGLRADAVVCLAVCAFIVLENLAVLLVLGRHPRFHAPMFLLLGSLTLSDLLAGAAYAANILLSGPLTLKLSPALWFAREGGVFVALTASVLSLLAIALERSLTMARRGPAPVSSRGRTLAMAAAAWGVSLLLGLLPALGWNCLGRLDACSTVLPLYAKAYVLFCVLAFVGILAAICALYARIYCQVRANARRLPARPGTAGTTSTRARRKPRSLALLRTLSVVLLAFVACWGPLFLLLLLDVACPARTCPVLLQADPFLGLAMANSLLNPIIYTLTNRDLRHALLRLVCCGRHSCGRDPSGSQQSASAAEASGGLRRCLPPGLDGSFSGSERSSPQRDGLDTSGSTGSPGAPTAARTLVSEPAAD", "assay": "S1PR5 agonist assay", "type": "cell-based"}, "[10]": {"target": "T1, S1PR2", "assay": "S1PR2 CRE-bla CHO reporter agonist assay", "type": "cell-based", "conditions": "for EC50: read-out: EC50 S1PR2; for Emax: read-out: Max Activity (% of 1 μM S1P)", "procedure,_shortened": "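Stable CHO line carrying a CRE-driven β-lactamase reporter and expressing human S1PR2, run in 384-well format. […] For antagonist challenge, agonist dose responses were run with a reference S1PR2 antagonist at 10, 30 or 90 nM.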"}, "[11]": {"target": "S1PR3 (Homo sapiens, UniProt Q99500)", "sequence (Q99500 whole entry, species assumed)": "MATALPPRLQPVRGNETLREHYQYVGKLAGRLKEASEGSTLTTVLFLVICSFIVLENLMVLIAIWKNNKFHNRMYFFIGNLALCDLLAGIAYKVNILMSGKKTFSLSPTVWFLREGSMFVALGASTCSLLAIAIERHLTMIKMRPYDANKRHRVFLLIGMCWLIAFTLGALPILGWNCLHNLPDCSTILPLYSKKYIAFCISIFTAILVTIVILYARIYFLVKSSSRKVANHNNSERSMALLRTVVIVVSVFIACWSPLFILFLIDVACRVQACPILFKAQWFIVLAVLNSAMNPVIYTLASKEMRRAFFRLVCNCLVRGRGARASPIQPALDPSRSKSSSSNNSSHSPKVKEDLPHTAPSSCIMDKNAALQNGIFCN", "assay": "S1PR3 agonist assay", "type": "cell-based"}},
  "note": "Like-named read-outs stand apart in the source and are kept apart here.",
  "data": [
    {"smiles": "Cc1nn(C)c2nc(NNC(=O)Nc3cc(Cl)nc(Cl)c3)cc(C(C)C)c12", "note": "[JTE-013]", "values": [
      {"measurement": "Ki", "setting": "[1]", "result": 20, "unit": "nM"},
      {"measurement": "IC50", "setting": "[2]", "result": 53, "unit": "nM"}
    ]},
    {"smiles": "CCOC(=O)c1c(C)n(C)c2ccc(OCC(O)Cn3nc(C)cc3C)cc12", "note": "(stereo not drawn) [MLS000049871]", "values": [
      {"measurement": "activity in PubChem AID 662", "setting": "[3]", "result": "active"},
      {"measurement": "activity in the CRE-bla counterscreen (in words)", "setting": "[4]", "result": "inactive"}
    ]},
    {"smiles": "CCCCCCCCCCCCC/C=C/[C@@H](O)[C@@H](N)COP(=O)(O)O", "note": "[S1P, Sphingosine 1-phosphate, reference compound]", "values": [
      {"measurement": "cAMP response (in words)", "setting": "[5]", "result": "did not elicit a rise in luciferase activity"},
      {"measurement": "agonist efficacy (in words)", "setting": "[6]", "result": "full agonists"}
    ]},
    {"smiles": "Cc1ccc(Sc2ccc(C3SCCS3)cc2[N+](=O)[O-])cc1", "note": "[compound 3]", "values": [
      {"measurement": "activity in S1PR1 agonist assay", "setting": "[7]", "result": "inactive"},
      {"measurement": "activity in S1PR4 agonist assay", "setting": "[8]", "result": "inactive"},
      {"measurement": "activity in S1PR5 agonist assay", "setting": "[9]", "result": "inactive"},
      {"measurement": "EC50", "setting": "[10]; Table 2, purchased analogues of XAX-164", "result": 550, "unit": "nM"},
      {"measurement": "Emax", "setting": "[10]; Table 2", "result": 130, "unit": "%"},
      {"measurement": "activity in S1PR3 agonist assay", "setting": "[11]", "result": "inactive"}
    ]},
    {"smiles": "Cc1cc(C(=O)Cn2cc(C#N)ccc2=O)c(C)n1Cc1ccccc1", "note": "[compound 14]", "values": [
      {"measurement": "activity in S1PR1 agonist assay", "setting": "[7]", "result": "inactive"},
      {"measurement": "activity in S1PR4 agonist assay", "setting": "[8]", "result": "inactive"},
      {"measurement": "activity in S1PR5 agonist assay", "setting": "[9]", "result": "inactive"},
      {"measurement": "increase in potency", "setting": "[10]; cyanide group in place of the trifluoromethyl of 10", "result": 1.6, "unit": "fold"},
      {"measurement": "EC50", "setting": "[10]; Table 3, synthesized compounds", "result": 480, "unit": "nM"},
      {"measurement": "Emax", "setting": "[10]; Table 3", "result": 100, "unit": "%"},
      {"measurement": "EC50", "setting": "[6]; read-out: EC50, cAMP response", "result": 1600, "unit": "nM"},
      {"measurement": "activity in S1PR3 agonist assay", "setting": "[11]", "result": "inactive"},
      {"measurement": "activity in the CRE-bla counterscreen (in words)", "setting": "[4]", "result": "inactivity"}
    ]}
  ]
}
